Assay results from publication PMC2903386 (The Journal of Biological Chemistry, 2010).
Each block holds one substance with its values, some of them ahead of it.

Experiments:
[1] = target: trypsin (Bos taurus, UniProt P00760); test: Cleavage by purified trypsin; assay type: in vitro ADME, bovine; conditions: Cy5-labeled ACPP, gel (supplemental Fig. 4)
Procedure, shortened: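 Commercial active-form purified enzyme at 50 nm was incubated with 5 μm Cy5-labeled peptide in the manufacturer's recommended buffer. Samples were mixed with Tricine sample buffer, boiled 1 min, and resolved on 10–20% Tricine acrylamide gels. Gels were imaged quantitatively at excitation 628 ± 20 nm and emission >700 nm, and the percentage of cleaved versus uncleaved peptide was quantified.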

[2] = tested on: PyMT mammary tumors; test: Fluorescence imaging contrast in PyMT tumor-bearing mice; assay type: in vivo, mouse; conditions: PyMT mice, Cy5-labeled ACPP i.v., 6 h; data not shown
Procedure, shortened: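 PyMT transgenic mice bearing spontaneous mammary tumors were anesthetized with ketamine 80 mg/kg plus midazolam 5 mg/kg (1:1) and weighed. They were injected via the tail vein with Cy5 peptide: free peptide 100 μl of 100 μM (10 nmol) or albumin-reactive peptide 100 μl of 30 μM (3 nmol). Maestro imaging (ex 640 ± 24 nm, em >700 nm) was done at 6 h or 48 h, comparing tumor with adjacent normal tissue.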

[3] = Effect of inhibitors on cleavage of RLQLKL ACPP by tumor extract; assay type: biochemical, mouse; conditions: 5 μM Cy5-labeled RLQLKL ACPP, tumor extract 2.0 to 0.25%; 60 μM α1-antitrypsin; gel
Procedure, shortened: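 Fresh tumor tissue was gently homogenized in PBS on ice and spun at 14,000 × g for 1 min; the supernatant served as the extract. The 5 μm Cy5 peptide was digested at 37 °C in PBS containing 1 μm ZnCl2, with or without 60 μm α1-antitrypsin. Aliquots were taken from 20 min to 18 h, with the 2-h point reported. Cleavage was quantified by Tricine gel and fluorescence imaging.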

[4] = Effect of inhibitors on cleavage of RLQLKL ACPP by PyMT tumor cystic fluid; assay type: biochemical, mouse; conditions: 5 μM Cy5-labeled RLQLKL ACPP, 2% cystic fluid, 2 h; 5 mM Ca-DTPA, 50 μM TPEN, 18 μM SB3CT, 50 nM GM6001, 0.26 μM prinomastat, 150 nM aprotinin, 100 μM leupeptin, 60 μM α1-antitrypsin; gel
Procedure, shortened: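 Cystic fluid was aspirated by syringe from surgically exposed fluid-filled mammary tumor nodules of PyMT mice. The 5 μm Cy5 peptide was incubated at 37 °C for 2 h in PBS with 1 μm ZnCl2. Inhibitors were used at manufacturer-recommended concentrations, including 10 μm E-64, 1 μm pepstatin A, protease inhibitor mixture III (1:1000) and mixture III plus DTPA. Cleavage was read by Tricine gel electrophoresis and Cy5 fluorescence imaging.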

[5] = tested on: MMP-13; test: MMP-13
[6] = tested on: MMP-8; test: MMP-8
[7] = tested on: hepsin; test: hepsin; conditions: up to 2 h
[8] = tested on: matriptase; test: matriptase
[9] = tested on: prostate-specific antigen; test: prostate-specific antigen; conditions: up to 2 h
[10] = tested on: enterokinase; test: enterokinase; conditions: up to 2 h
[11] = tested on: legumain; test: legumain

trypsin, sequence (P00760 24-246): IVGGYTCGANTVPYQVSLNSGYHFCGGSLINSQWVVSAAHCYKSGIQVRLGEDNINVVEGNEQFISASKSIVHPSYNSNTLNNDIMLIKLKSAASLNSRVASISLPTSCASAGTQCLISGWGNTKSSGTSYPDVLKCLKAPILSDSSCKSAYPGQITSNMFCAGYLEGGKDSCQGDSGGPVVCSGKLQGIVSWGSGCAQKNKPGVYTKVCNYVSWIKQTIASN

cleavage by trypsin (in words) [1]: efficiently cleaved
Substance: RTRYED [RTRYED ACPP]
fluorescence contrast in tumors relative to adjacent normal tissue (in words) [2]: little fluorescence contrast

Substance: α1-antitrypsin: natural inhibitor of elastase [reference compound]
inhibition of tumor extract cleavage of RLQLKL ACPP (in words) [3]: significantly inhibited
inhibition of cystic fluid cleavage of RLQLKL ACPP (in words) [4]: inhibited

not cleaved [5]: no cleavage
not cleaved [6]: no cleavage
not cleaved [7]: less than 3% cleavage
not cleaved [8]: no cleavage
not cleaved [9]: less than 3% cleavage
not cleaved [10]: less than 3% cleavage
not cleaved [11]: no cleavage
Substance: NH2-e9-(ahx)-RLQLKL-r9-c-(Cy5)-NH2
